Experimental data reported in ChEMBL document CHEMBL1955811, “Inhibition of colony-stimulating-factor-1 signaling in vivo with the orally bioavailable cFMS kinase inhibitor GW2580” (Proc Natl Acad Sci U S A, 2005).
Activity calls are given as the source filed them. The calls are words filed in the database; no cut-off is given here.

How the values were obtained:
[1] = test system: Mus musculus; experiment: Inhibition of thioglycolate-induced macrophage influx into peritoneal cavity in mouse at 80 mg/kg, po BID administered 7 days before and 4 days after thioglycolate challenge; format: functional
In short: (§1)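 Female C3H/HEN mice (22-26 g) were dosed orally with compound suspended in 0.5% hydroxypropylmethylcellulose/0.1% Tween 80 (0.2 ml per mouse). Thioglycolate (1.5 ml) was injected i.p. on day 0. On day 4, the peritoneum was lavaged with 5 ml cold PBS containing 40 units/ml heparin, and cells were counted by hemocytometer in 0.1% crystal violet. Data are mean ± SEM; Dunnett's test.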

[2] = (§2) Cmax in mouse at 80 mg/kg, po; format: ADME, organism-based; set-up: dose 80 mg/kg, route oral; conditions: in vivo
In short: (§3)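 Female mice given single oral doses (20 or 80 mg/kg) in 0.5% HPMC/0.1% Tween 80. Three mice killed with CO2 per time point; plasma extracted with isopropyl alcohol/acetonitrile, then vortexed, sonicated and centrifuged. Quantified by LC/MS (APCI positive mode, multiple-reaction monitoring) against a standard curve prepared in plasma.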

[3] = test system: Mus musculus; experiment: Inhibition of LPS-stimulated TNF production in mouse at 20 to 80 mg/kg, po administered 4.5 hr before LPS challenge and measured […] after LPS challenge; format: functional, organism-based
[4] = Cmax in mouse at 20 mg/kg, po; format: ADME, organism-based; set-up: dose 20 mg/kg, route oral; conditions: in vivo; in short: as §3
[5] = Inhibition of PTH-induced Wistar rat fetal long bone degradation assessed as labeled 45Ca release in to media at 0.1 to 0.3 uM after 48 hrs by liquid scintillation spectrometry; format: functional
In short: (§4)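 Fetal rat long bones preloaded with 45CaCl2 and incubated for 24 h. PTH and compound then added; release of labelled calcium into the medium measured 48 h later.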

[6] = Protein binding in cell-culture media with human plasma at 3 uM; format: ADME, cell-free; conditions: read-out: PB (converted)
In short: (§5)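 Compound at 3 μM was added to triplicate samples and incubated 1 h at 37°C. Samples were centrifuged through a 30,000-MW filter (1,500 × g, 15 min, 4°C). Percent bound was calculated from compound concentrations in the filtrate and retentate.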

[7] = test system: Osteoclast; experiment: Inhibition of human osteoclast degradation of bone assessed as bone slice resorbed at 1 uM after 3 days by immunocytochemistry (reference value: 26.6 +/- 4.7 %); format: functional; conditions: 72 h
[8] = test system: NCI-N87; experiment: Growth inhibition of serum-stimulated human NCI-N87 cells after 3 days by spectrophotometry; format: functional, cell-based; conditions: NCI-N87, 72 h
In short: (§6)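 Cells cultured so that added serum or growth factor gave linear growth. Compound tested as a 10- to 12-point dose-response with a top concentration of 20 μM.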

[9] = test system: Osteoclast; experiment: Inhibition of human osteoclast degradation of bone assessed as reduction in actin ring formation per cm2 of bone at 10 uM […] by immunocytochemistry (reference value: 1546 +/- 232 /cm2 of bone)
[10] = species on record: Rattus norvegicus; experiment: Inhibition of PTH-induced Wistar rat fetal long bone degradation assessed as labeled 45Ca release in to media at 1 to 10 uM after 48 hrs by liquid scintillation spectrometry; format: functional; in short: as §4
[11] = test system: Osteoclast; experiment: Inhibition of human osteoclast attachment to plastic surface assessed cells per cm2 of plastic at 10 uM after 3 days by immunocytochemistry (reference value: 9723 +/- 1380 cells/cm2 of plastic); format: functional
In short: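 Human PBMCs from a healthy volunteer (5 × 10^5 cells in MEM/10% FCS) were seeded on plastic coverslips with RANKL and CSF-1 (30 ng/ml each) for 10 days, with medium changed every 3 days. Compound was added on day 10 (0.1% DMSO final). On day 13, total cells on the coverslips were counted by immunocytochemistry. Data are mean ± SEM.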

[12] = as §2; format: ADME, organism-based; set-up: dose 80 mg/kg, route oral; conditions: in vivo; in short: as §3; remark: listed apart in the source
[13] = test system: Mus musculus; experiment: Inhibition of LPS-stimulated IL-6 production in mouse at 40 mg/kg, po administered 0.5 hr before LPS challenge measured […] after LPS challenge; format: functional
[14] = test system: Mus musculus; experiment: Inhibition of thioglycolate-induced macrophage influx into peritoneal cavity in mouse at 20 to 80 mg/kg, po BID; format: functional, organism-based; conditions: TDE = time-dependent effect; in short: as §1
[15] = test system: PBMC; experiment: Effect on LPS-induced IL-6 production in human PBMC at 0.03906 to 20 uM preincubated for 30 mins before LPS stimulation measured after 20 hrs by ELISA; format: functional, cell-based
[16] = Protein binding in cell-culture media with 10% fetal calf serum at 3 uM; format: ADME, cell-free, Bos taurus; conditions: cattle, read-out: PB (converted); in short: as §5
[17] = test system: Monocyte; experiment: Effect on LPS-induced TNF production in human monocytes at 0.03906 to 20 uM preincubated for 30 mins before LPS stimulation measured after 20 hrs by ELISA; format: functional, cell-based
[18] = test system: Mus musculus; experiment: Inhibition of LPS-stimulated TNF production in mouse at 40 mg/kg, po administered 0.5 hr before LPS challenge measured […] after LPS challenge; format: functional
[19] = test system: Monocyte; experiment: Effect on LPS-induced IL-6 production in human monocytes at 0.03906 to 20 uM preincubated for 30 mins before LPS stimulation measured after 20 hrs by ELISA; format: functional, cell-based
[20] = test system: Mus musculus; experiment: Inhibition of LPS-stimulated TNF production in CSF-1 primed mouse at 20 to 80 mg/kg, po administered 4.5 hr before LPS challenge and CSF-1 priming measured […] after LPS challenge; format: functional, organism-based
[21] = test system: HFF; experiment: Growth inhibition of serum-stimulated HFF after 3 days by spectrophotometry; format: cell-based; conditions: Homo sapiens, 72 h; in short: as §6
[22] = test system: NFS-60; experiment: Antitumor activity in mouse M-NFS-60 cells allografted in CD-1 nude mouse assessed as inhibition of tumor cell growth in peritoneal cavity at 80 mg/kg, po BID starting 1 hr before challenge for 4 days measured after 4 days; format: functional, organism-based; set-up: dose 80 mg/kg
In short: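 CD-1 nude female mice (22-26 g); 1 × 10^7 M-NFS-60 cells in PBS injected i.p. Oral dosing b.i.d. at 20 and 80 mg/kg as a suspension in 0.5% hydroxypropylmethylcellulose/0.1% Tween 80 (0.2 ml per mouse), starting 1 h before cell injection. Peritoneal cells recovered by cold PBS-heparin lavage on day 4 and counted by hemocytometer after crystal violet dilution. Mean ± SEM; Dunnett's test.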

[23] = test system: Mus musculus; experiment: Inhibition of LPS-stimulated TNF production in mouse at 40 mg/kg, po administered 4.5 hr before LPS challenge measured […] after LPS challenge; format: functional
[24] = molecular target: Protein kinase C beta type (Homo sapiens, UniProt P05771); experiment: Inhibition of human PKCb1 catalytic domain after by scintillation counting
Sequence of Protein kinase C beta type (P05771 whole entry, the tested form may be a part): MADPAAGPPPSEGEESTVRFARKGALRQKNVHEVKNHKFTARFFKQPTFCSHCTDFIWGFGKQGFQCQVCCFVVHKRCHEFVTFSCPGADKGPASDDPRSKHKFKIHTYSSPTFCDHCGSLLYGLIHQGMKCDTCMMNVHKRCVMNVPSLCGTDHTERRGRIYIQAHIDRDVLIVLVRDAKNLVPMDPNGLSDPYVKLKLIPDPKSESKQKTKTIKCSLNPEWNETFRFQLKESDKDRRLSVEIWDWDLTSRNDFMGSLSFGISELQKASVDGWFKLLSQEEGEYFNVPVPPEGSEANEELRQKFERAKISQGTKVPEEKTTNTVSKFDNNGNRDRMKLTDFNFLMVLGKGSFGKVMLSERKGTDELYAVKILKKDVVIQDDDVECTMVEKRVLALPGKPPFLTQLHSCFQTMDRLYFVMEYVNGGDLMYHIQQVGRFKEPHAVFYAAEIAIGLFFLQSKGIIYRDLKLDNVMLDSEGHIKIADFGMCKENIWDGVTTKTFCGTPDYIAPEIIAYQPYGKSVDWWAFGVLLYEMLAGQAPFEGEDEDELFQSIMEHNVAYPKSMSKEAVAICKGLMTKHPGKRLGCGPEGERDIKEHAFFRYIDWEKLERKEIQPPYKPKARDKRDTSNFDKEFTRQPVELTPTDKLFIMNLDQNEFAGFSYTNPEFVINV
In short: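 Catalytic domains of the human kinases were expressed, isolated and assayed with ATP and the appropriate substrate. Compound was tested as a 10- to 12-point dose-response up to a maximal 20 μM.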

Cmax [2]: 400 nM | Cmax [4]: 50 nM | fraction unbound at 3 µM [6]: 0.02 | Cmax [12]: 5600 nM | fraction unbound at 3 µM [16]: 0.76 | IC50 [24]: > 13 µM
Structure (SMILES): COc1ccc(COc2ccc(Cc3cnc(N)nc3N)cc2OC)cc1 [GW632580X]
inhibition in vivo at 80 mg/kg [1]: 45% | inhibition [3]: Active | inhibition (INH) [5]: 30% | bone resorption (%) at 1 µM [7]: 3.3% | IC50 [8]: > 30 µM | Activity [9]: 0 /cm2 | inhibition [10]: Active | Activity [11]: 2728 /cm2 | inhibition in vivo at 40 mg/kg [13]: 20% | inhibition [14]: tde | Activity [15]: inactive | Activity [17]: inactive | inhibition in vivo at 40 mg/kg [18]: 68% | Activity [19]: inactive | inhibition [20]: Active | IC50 [21]: > 30 µM | growth inhibition (GI) [22]: Active | inhibition in vivo at 40 mg/kg [23]: 42%
